What was measured:
MC-38 [1] = experiment: Number of toxic deaths/number of mice in a group of non tumored mice treated in parallel with the tumor-bearing mice and observed for 100 days at a dose 5.0 mg/kg; value given as 8/9; format: toxicity, organism-based; parameters: dose 5 mg/kg; conditions: mouse, in vivo, 2400 h
Outline: (§1)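 Non-tumored CDF1 mice were treated in parallel with colon 38 tumor-bearing mice: iv injections on days 1, 5 and 9, groups of nine. Deaths were counted over 100 days of observation and reported as toxic deaths / mice in group.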

MC-38 [2] = experiment: Number of toxic deaths/number of mice in a group of non tumored mice treated in parallel with the tumor-bearing mice and observed for 100 days at a dose 4.0 mg/kg; value given as 3/9; format: toxicity, organism-based; parameters: dose 4 mg/kg; conditions: mouse, in vivo, 2400 h; outline: as §1
MC-38 [3] = experiment: Mean survival time of treated / untreated group x100. (number of over 100-day survivors/number of total mice in the group) at a dose 3.0 mg/kg; format: functional, Mus musculus
Outline: (§2)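 CDF1 mice were implanted sc on day 0 with colon 38 adenocarcinoma fragments (70 mg) and given iv drug on days 1, 5 and 9. %T/C = median survival of treated / untreated × 100. Number of mice surviving over 100 days / group total is given in parentheses.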

MC-38 [4] = experiment: Activity against advanced carcinoma C38 Tumor in CDF1 Mice at dose 4.0 mg/Kg measured as % inhibition of tumor; format: functional; conditions: Mus musculus
P388 [5] = experiment: Antitumor activity in P388/ADR (adriamycin resistant), in male BDF1 mice measured as optimal dose at dose 2.5-4.5 mg/kg/ inj, ip
P388 [6] = experiment: Antitumor activity in P388/S(AMD sensitive) in male BDF1 mice measured as optimal dose
MC-38 [7] = experiment: Mean survival time of treated / untreated group x100. (number of over 100-day survivors/number of total mice in the group) at a dose 4.0 mg/kg; format: functional, Mus musculus; outline: as §2
MC-38 [8] = experiment: Number of toxic deaths/number of mice in a group of non tumored mice treated in parallel with the tumor-bearing mice and observed for 100 days at a dose 2.0 mg/kg; value given as 0/9; format: functional, Mus musculus; outline: as §1
MC-38 [9] = experiment: Activity against advanced carcinoma C38 Tumor in CDF1 Mice at dose 3.0 mg/Kg measured as % inhibition of tumor; format: functional; conditions: Mus musculus
MC-38 [10] = experiment: Activity against advanced carcinoma C38 Tumor in CDF1 Mice at dose 2.0 mg/Kg measured as % inhibition of tumor; format: functional; conditions: Mus musculus
MC-38 [11] = experiment: Number of toxic deaths/number of mice in a group of non tumored mice treated in parallel with the tumor-bearing mice and observed for 100 days at a dose 3.0 mg/kg; value given as 0/9; format: functional, Mus musculus; outline: as §1
HT-29 [12] = experiment: 50% inhibition of incorporationf precursor [3H]thymidine into RNA HT-29 cell lines; format: functional, cell-based; conditions: Homo sapiens, HT-29, 2 h; in the assay text read “[14C]uridine” for “[3H]thymidine”
Outline: (§3)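 HT-29 colon carcinoma monolayers, 10^4 cells per well, five wells per concentration. Drug exposure lasted 2 h, with [³H]thymidine and [2-¹⁴C]uridine (0.5 μCi each) added for the last hour. Cells were washed, trypsinized, counted and precipitated onto glass-fiber filters with 10% TCA. Acid-precipitable radioactivity was measured. IC50 is the concentration inhibiting 50% of incorporation; data are averages of replicate experiments.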

MC-38 [13] = experiment: Number of toxic deaths/number of mice in a group of non tumored mice treated in parallel with the tumor-bearing mice and observed for 100 days at a dose of 0.30 mg/ kg; value given as 0/9; format: functional, Mus musculus; outline: as §1
Rattus norvegicus [14] = species: Rattus norvegicus; experiment: Percent of the tissue bound conjugates isolated from incubation mixture containing rat microsomes; format: functional
Outline: (§4)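 Tritiated analogues were incubated with two systems. (T) sonicated P388 cell homogenates, 37 °C for 16 h. (M) liver microsomes from phenobarbital-induced rats, 6 h with an NADPH-generating system (glucose-6-phosphate dehydrogenase plus glucose 6-phosphate). Metabolites and water-soluble conjugates were isolated, separated by HPLC and expressed as percentages.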

MC-38 [15] = experiment: Mean survival time of treated / untreated group x100. (number of over 100-day survivors/number of total mice in the group) at a dose 1.20 mg/kg; format: functional, Mus musculus; conditions: dose 1.2 mg/kg; outline: as §2
HT-29 [16] = experiment: 50% inhibition of incorporationf precursor [3H]thymidine into DNA HT-29 cell lines; format: functional, cell-based; conditions: Homo sapiens, HT-29, 2 h; outline: as §3
pBR322 plasmid DNA = experiment: DNA-cleaving ability expressed as % of closed circular pBR322 DNA cleaved […]
P388 (Mus musculus) [17] = experiment: Percent of the tissue bound conjugates isolated from incubation mixture containing tumor cell homogenate(T)
P388 (Mus musculus) [18] = experiment: Percent of the uncoverted isolated from incubation mixture containing tumor cell homogenate(T)
Rattus norvegicus [19] = species: Rattus norvegicus; experiment: Percent of the unidentified metabolites isolated from incubation mixture containing rat micro somes; format: functional; outline: as §4
Rattus norvegicus [20] = species: Rattus norvegicus; experiment: Percent of the protein conjugates isolated from incubation mixture containing tumor cell homogenate(T); format: functional; outline: as §4
P388 (Mus musculus) [21] = experiment: Percent of the unidentified metabolites isolated from incubation mixture containing tumor cell homogenate(T)
Rattus norvegicus [22] = species: Rattus norvegicus; experiment: Percent of the protein conjugates isolated from incubation mixture containing rat micro somes; format: functional; outline: as §4
[23] = DNA-cleaving ability expressed as % of closed circular pBR322 DNA cleaved at 10 uM conc 10 uM
MC-38 [24] = experiment: Number of toxic deaths/number of mice in a group of non tumored mice treated in parallel with the tumor-bearing mice and observed for 100 days at a dose of 0.60 mg/ kg; value given as 0/9; format: functional, Mus musculus; outline: as §1
Rattus norvegicus [25] = species: Rattus norvegicus; experiment: DNA-cleaving ability expressed as % of closed circular pBR322 DNA cleaved […] conc 50 uM; format: functional
Outline: (§5)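 pBR322 DNA (200 μM nucleotides) in 10 mM Tris·HCl pH 7.8 and 50 mM NaCl, with 4 mM Na₂S₂O₄ and 100 μM FeCl₂. Incubated with drug for 1 h at 20 °C, kept air-saturated. Supercoiled and open-circular forms were separated by agarose gel electrophoresis, stained with ethidium bromide and quantitated by densitometry. % cleaved was calculated from the open- and closed-circular amounts.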

Rattus norvegicus [26] = species: Rattus norvegicus; experiment: Percent of the uncoverted isolated from incubation mixture containing trat microsomes,; format: functional; outline: as §4
P388 [27] = experiment: 50% inhibition of incorporation of precursor [3H]thymidine into DNA P388 cell lines; format: functional, cell-based; conditions: Mus musculus, P388, 2 h
MC-38 [28] = experiment: Activity against advanced carcinoma C38 tumor in CDF1 Mice at dose 0.30 mg/kg measured as % inhibition of tumor; format: functional; conditions: Mus musculus
MC-38 [29] = experiment: Activity against advanced carcinoma C38 tumor in CDF1 mice at dose 1.20 mg/kg measured as % inhibition of tumor; format: functional; conditions: Mus musculus
Rattus norvegicus [30] = species: Rattus norvegicus; experiment: The formation of adrenochrome from epinephrine in the absence of SOD(super oxide dismutase); format: functional
Outline: (§6)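 Drug-stimulated superoxide generation with rat liver microsomal enzymes and NADPH as cofactor. NADPH oxidation was read at 340 nm. Adrenochrome formed from epinephrine was read at 480 nm, with or without superoxide dismutase. % stimulation = [(drug-stimulated rate − basal rate)/basal rate] × 100. Values are mean ± standard error of triplicate analyses.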

MC-38 [31] = experiment: Mean survival time of treated / untreated group x100. (number of over 100-day survivors/number of total mice in the group) at a dose 0.60 mg/kg; format: functional, Mus musculus; conditions: dose 0.6 mg/kg; outline: as §2
Rattus norvegicus [32] = species: Rattus norvegicus; experiment: The formation of adrenochrome from epinephrine in the presence of SOD(super oxide dismutase); + denotes ' Inhibited'; format: functional; outline: as §6
Rattus norvegicus [33] = species: Rattus norvegicus; experiment: DNA-cleaving ability expressed as % of closed circular pBR322 DNA cleaved at 100 uM conc 100 uM; format: functional; outline: as §5
Rattus norvegicus [34] = species: Rattus norvegicus; experiment: Percent of the SAD glucuronide and/or sulfate isolated from incubation mixture containing tumor cell homogenate(T) after 8.0, 10.5 min.; format: functional; outline: as §4
P388 [35] = experiment: Antitumor activity in P388/ADR (adriamycin resistant), in male BDF1 mice measured as optimal dose
MC-38 [36] = experiment: Number of toxic deaths/number of mice in a group of non tumored mice treated in parallel with the tumor-bearing mice and observed for 100 days at a dose of 1.20 mg/ Kg; value given as 4/9; format: toxicity; conditions: mouse, in vivo, 1.2 mg/kg, 2400 h; outline: as §1
B16 [37] = experiment: In vivo antitumor activity against B16 melanoma cells at dose 300 ug/Kg /inj measured as Mean survival time (MST); format: functional, Mus musculus
Outline: (§7)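 BDF1 mice in groups of nine were implanted ip on day 0 with 0.2 mL of 1:5 (w/v) B16 melanoma brei; drugs were given ip. Survival is reported as median survival time in days with range, and as %ILS, with survivors counted on day 65 out of total injected.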

P388 [38] = experiment: Antitumor activity in P388/S(AMD sensitive) in male BDF1 mice measured as optimal dose at dose 0.3-1.8 mg/kg
Rattus norvegicus [39] = species: Rattus norvegicus; experiment: Stimulation of NADPH oxidation in the presence of rat liver microsomes; format: functional; outline: as §6
B16 [40] = experiment: In vivo antitumor activity against B16 melanoma cells at a optimal dose measured as %ILS (%increase life span); format: functional, Mus musculus; outline: as §7
P388 [41] = experiment: 50% inhibition of incorporation precursor [14C]uridine into RNA P388 cell lines; format: functional, cell-based; conditions: Mus musculus
MC-38 [42] = experiment: Activity against advanced carcinoma C38 tumor in CDF1 Mice at dose 0.60 mg/kg measured as % inhibition of tumor; format: functional; conditions: Mus musculus
MC-38 [43] = experiment: Mean survival time of treated / untreated group x100. (number of over 100-day survivors/number of total mice in the group) at a dose 0.30 mg/kg; format: functional, Mus musculus; conditions: dose 0.3 mg/kg; outline: as §2

## COc1cccc2c1C(=O)c1c(O)c3c(c(O)c1C2=O)C[C@@](O)(C(=O)CO)C[C@@H]3O[C@H]1C[C@H](N)[C@H](O)[C@H](C)O1 [DOXORUBICIN]
MC-38 [1]
  Toxic deaths: 8
MC-38 [2]
  Toxic deaths: 3
MC-38 [3]
  T/C: 98%
MC-38 [4]
  inhibition in vivo at 4 mg/kg: 93%
P388 [5]
  optimal dose: 3.5 mg/kg
P388 [6]
  optimal dose: 3 mg/kg
MC-38 [7]
  T/C: 250%
MC-38 [8]
  Toxic deaths: 0
MC-38 [9]
  inhibition in vivo at 3 mg/kg: 70%
MC-38 [10]
  inhibition in vivo at 2 mg/kg: 29%
MC-38 [11]
  Toxic deaths: 0

## Cc1c2oc3c(C)c(O)c(N)c(C(=O)N[C@@H]4C(=O)N[C@H](C(C)C)C(=O)N5CCC[C@H]5C(=O)N(C)CC(=O)N(C)[C@@H](C(C)C)C(=O)O[C@@H]4C)c3nc-2c(C(=O)N[C@@H]2C(=O)N[C@H](C(C)C)C(=O)N3CCC[C@H]3C(=O)N(C)CC(=O)N(C)[C@@H](C(C)C)C(=O)O[C@@H]2C)c(N)c1=O
HT-29 [12]
  IC50: 55 nM
MC-38 [13]
  Toxic deaths: 0
Rattus norvegicus [14]
  Activity: 15%
MC-38 [15]
  T/C: 211%
HT-29 [16]
  IC50: 70 nM
pBR322 plasmid DNA
  Activity: 50%
P388 (Mus musculus) [17]
  Activity: 7.5%
P388 (Mus musculus) [18]
  Activity: 30%
Rattus norvegicus [19]
  Activity: 15%
Rattus norvegicus [20]
  Activity: 5.5%
P388 (Mus musculus) [21]
  Activity: 10%
Rattus norvegicus [22]
  Activity: 20%
[23]
  Activity: 35%
MC-38 [24]
  Toxic deaths: 0
Rattus norvegicus [25]
  Activity: 50%
Rattus norvegicus [26]
  Activity: 50%
P388 [27]
  IC50: 12 nM
MC-38 [28]
  inhibition in vivo at 0.3 mg/kg: 95%
MC-38 [29]
  inhibition in vivo at 1.2 mg/kg: 99%
Rattus norvegicus [30]
  Adrenochrome formation: 19.3 nM min-1 (mg of protein)-1
MC-38 [31]
  T/C: 278%
Rattus norvegicus [32]
  Adrenochrome formation: Inhibited
Rattus norvegicus [33]
  Activity: 65%
Rattus norvegicus [34]
  Activity: 47%
P388 [35]
  optimal dose: 1.2 mg/kg
MC-38 [36]
  Toxic deaths: 4
B16 [37]
  MST: 57
P388 [38]
  optimal dose: 0.6 mg/kg
Rattus norvegicus [39]
  NADPH oxidation (nM min-1 (mg of protein)-1): 64.3
B16 [40]
  ILS: 96%
P388 [41]
  IC50: 15 nM
MC-38 [42]
  inhibition in vivo at 0.6 mg/kg: 97%
MC-38 [43]
  T/C: 278%

Reference: ChEMBL document CHEMBL1124291, “New actinomycin D analogues as superior chemotherapeutic agents against primary and advanced colon tumors and colon xenografts in nude mice” (J Med Chem, 1988)
